“And” between values parts separate entries of the source, which are not always exact repeats. Equal entries are not always repeated. The source made the active and inactive calls.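 The calls were made as follows, unless noted: active = viability at or below 10% of carrier control in both of two separate runs; inconclusive = viability at or below 10% in only one of the two runs; inactive = the rest.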
Key:
[1] = SK-BR-3 cell growth inhibitors, pilot screen, 24 h, human (AID 572); conditions: SK-BR-3 viability, CellTiter-Glo luminescence, at 10 µM, stronger effect = lower value;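 also: compound exposure lasted between 18 and 24 h rather than exactly 24 h; 100% = carrier-treated control wells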
[2] = HUVEC growth inhibition – cell-based, human, primary screen (AID 575;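 active = viability at or below 30% in both replicate assays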;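 also: 100% = median of untreated cell wells with 0.1% DMSO on each plate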); conditions: HUVEC proliferation, CellTiter-Glo luminescence, 72 h; at 10 µM; stronger effect = lower value
In short: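 Test system: primary human umbilical vein endothelial cells. Quantity: 1250 cells/well. Compound: single 10 µM dose, 0.1% DMSO, from 5x medium stock. Timing: 72 h treatment at 37 °C. Detection: ATP-based CellTiter-Glo luminescent read. Benchmarks: vehicle and MePR control wells. Format: 384-well plates coated with collagen.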

[3] = growth inhibitors of H69AR lung tumor, primary screen, human, duplicate replicates (AID 580;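 active = viability at or under a set limit in both replicates, limit being median viability minus 3 SD, cut at about 48% in these data, passing the limit was not always enough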;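 also: 100% = mean luminescence of untreated wells and 0% = no signal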); conditions: H69AR lung tumor cells viability, ATP luminescence, 72 h; at 10 µM; stronger effect = lower value
[4] = reversal of MRP1-mediated doxorubicin resistance, pilot screen, H69AR cells, doxorubicin co-treatment (AID 601;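 active = viability loss from added drug above about 55%, and viability with drug at most 40%, in both replicates, limit read from the data, passing the limit was not always enough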); conditions: CellTiter-Glo, 72 h, at 10 µM; for differential viability (reversal): stronger effect = higher value
[5] = 384-well plate pilot, post-Golgi transport modulator project, inhibition of yeast transport mutant growth (AID 636; in the data active = inhibition above about 31%); conditions: absorbance 615 nm, about 18 h, stronger effect = higher value
[6] = growth suppression of yeast trafficking mutant, preliminary HTS, modulators of trafficking downstream of Golgi apparatus project, 1536-format plate, OD 615 nm (AID 637; in the data active = inhibition above about 30%); conditions: yeast transport mutant growth, absorbance 615 nm, 18 h; stronger effect = higher value
[7] = H69AR cells + 2 uM doxorubicin, measured here: viability with 2 uM doxorubicin, stronger effect = lower value
[8] = H69AR cells, compound alone cytotoxicity

| SMILES | viability [1] | viability [2] | viability [3] | differential viability (reversal) ([4]; H69AR cells + 2 uM doxorubicin) | viability [4, 7] | viability [4, 8] | inhibition [5] | inhibition [6] |
| --- | --- | --- | --- | --- | --- | --- | --- | --- |
| CCOC(=O)c1c(N)c(C#N)nn1-c1ccccc1C(=O)OC | 96% (inactive) | 109% (inactive) | 92.3% (inactive) | 6.05% (inactive) | 86.2% | 92.3% | -5.87% (inactive) | 0.73% (inactive) |
| CCSc1nc(N)c(C#N)c(-c2ccccc2Cl)c1C#N | 105% (inactive) | 96.1% (inactive) | 75.9% (inactive) | -3% (inactive) | 78.9% | 75.9% | 0.14% (inactive) | 0% (inactive) |
| O=C(CN1CCC(O)(c2ccc3c(c2)OCO3)CC1)OC1CCCCC1 | 83% (inactive) | 103% (inactive) | 96.8% (inactive) | 3.36% (inactive) | 93.4% | 96.8% | -7.3% (inactive) | 2.73% (inactive) |
| Cc1cc(C)n(C(C)n2nc(C)cc2C)n1 | 107% (inactive) | 103% (inactive) | 87.8% (inactive) | 9.01% (inactive) | 78.8% | 87.8% | -7.87% (inactive) | -0.91% (inactive) |
| COc1cccc(-c2nnc(NC(=O)Cc3cccs3)s2)c1 | 88% (inactive) | 84.8% (inactive) | 82.6% (inactive) | -14.2% (inactive) | 96.8% | 82.6% | -5.34% (inactive) | 5.16% (inactive) |
| CCN(CC)C(=O)c1ccc(O)c(OC)c1 | 100% (inactive) | 90.7% (inactive) | 101% (inactive) | 0.23% (inactive) | 101% | 101% | -4.94% (inactive) | -5% (inactive) |
| C1=C(CCNc2ncnc3c2cnn3-c2ccccc2)CCCC1 | 98% (inactive) | 116% (inactive) | 88.7% (inactive) | 6.36% (inactive) | 82.3% | 88.7% | -4.13% (inactive) | 0.91% (inactive) |
| O=C(O)c1ccc(S(=O)(=O)Cc2ccccc2)cc1 | 95% (inactive) | 102% (inactive) | 87.3% (inactive) | -7.88% (inactive) | 95.2% | 87.3% | -3.29% (inactive) | 1.45% (inactive) |
| COc1ccc(CCN(Cc2cc3cccc(C)c3[nH]c2=O)C(=O)N2CCCC2)cc1OC | 106% (inactive) | 104% (inactive) | 98.8% (inactive) | 1.51% (inactive) | 97.3% | 98.8% | -2.6% (inactive) | -0.36% (inactive) |
| COc1ccc(NC(=O)CSc2nc3c(c(=O)n2-c2ccc(F)cc2)SCC3)c(OC)c1 | 89% (inactive) | 91.1% (inactive) | 90.7% (inactive) | 13.1% (inactive) | 77.5% | 90.7% | -6.71% (inactive) | 3.87% (inactive) |
| CC(C)C[C@H](NC(=O)Nc1cccc(C(F)(F)F)c1)C(=O)O | 115% (inactive) | 98.1% (inactive) | 106% (inactive) | 14.6% (inactive) | 91.8% | 106% | -4.25% (inactive) | -0.81% (inactive) |
| O=C(CN(Cc1ccc(F)cc1)C(=O)c1ccco1)NCc1ccc(F)cc1 | 104% (inactive) | 112% (inactive) | 94.1% (inactive) | 18.5% (inactive) | 75.6% | 94.1% | -8% (inactive) | -6.91% (inactive) |
| CC(C)(C)NC(=O)CN(Cc1cccs1)C(=O)c1csnn1 | 96% (inactive) | 99.7% (inactive) | 105% (inactive) | -2.3% (inactive) | 108% | 105% | -7.12% (inactive) | -0.36% (inactive) |
| O=C(CN1C(=O)CC(c2ccco2)Sc2ccccc21)Nc1ccc2c(c1)OCCO2 (centres undefined) | 130% (inactive) | 99% (inactive) | 76.9% (inactive) | 1.83% (inactive) | 75.1% | 76.9% | -2.76% (inactive) | -0.16% (inactive) |
| COc1ccccc1N1CCN(C(=O)CSc2nc3ncnc(N)c3[nH]2)CC1 | 110% (inactive) | 96.6% (inactive) | 92.8% (inactive) | 3.56% (inactive) | 89.3% | 92.8% | -4.29% (inactive) | -1.31% (inactive) |
| Cc1cc(C)n(CC(=O)NC2CCCCC2)n1 | 113% (inactive) | 114% (inactive) | 98% (inactive) | 12.7% (inactive) | 85.3% | 98% | -8.49% (inactive) | 0.32% (inactive) |
| COc1ccc2cnn(-c3ccccc3C)c(=O)c2c1OC | 88% (inactive) | 85.5% (inactive) | 106% (inactive) | -1.29% (inactive) | 108% | 106% | -3.24% (inactive) | 0.55% (inactive) |

| SMILES | viability [1] | viability [2] | viability [3] | differential viability (reversal) ([4]; H69AR cells + 2 uM doxorubicin) | viability [4, 7] | viability [4, 8] | inhibition [5] | inhibition [6] |
| --- | --- | --- | --- | --- | --- | --- | --- | --- |
| COc1ccc(C(NC(C)=O)c2ccc3cccnc3c2O)c(OC)c1 (centres undefined) | 65% (inactive) | 3.65% (active) | 23% (active) | -22.1% (inactive) | 45.1% | 23% | -6.4% (inactive) | 1.09% (inactive) |
| CCOCCCn1c(=NC(C)=O)c(C(=O)OCC)cc2c(=O)n3ccccc3nc21 | 82% (inactive) | 108% (inactive) | 90.5% (inactive) | 43.1% (inactive) | 47.4% | 90.5% | -0.68% (inactive) | 2% (inactive) |
| CC1=C(C(=O)N2CCOCC2)C(c2ccsc2)C2=C(CCCC2=O)N1 (centres undefined) | 96% (inactive) | 107% (inactive) | 90.4% (inactive) | -0.065% (inactive) | 90.5% | 90.4% | -2.47% (inactive) | 7.74% (inactive) |
| CC(C)(C)NS(=O)(=O)c1ccc(CCC(=O)O)cc1 | 100% (inactive) | 105% (inactive) | 94.8% (inactive) | -5.2% (inactive) | 100% | 94.8% | -3.42% (inactive) | -1.45% (inactive) |
| Nn1c(SCC(=O)Nc2ccccc2)nnc1-c1cccnc1 | 78% (inactive) | 96.9% (inactive) | 88.1% (inactive) | 2.29% (inactive) | 85.8% | 88.1% | -8% (inactive) | 3.64% (inactive) |
| N#CC1=C(N)N(c2ccc(Oc3ccccc3)cc2)C(=O)C1 | 130% (inactive) | 106% (inactive) | 90.2% (inactive) | 8.2% (inactive) | 82% | 90.2% | -5.62% (inactive) | 0.48% (inactive) |
| O=C1c2oc3ccccc3c(=O)c2C(c2cccnc2)N1Cc1ccco1 (centres undefined) | 98% (inactive) | 106% (inactive) | 87.8% (inactive) | -0.59% (inactive) | 88.4% | 87.8% | -0.96% (inactive) | -2.36% (inactive) |
| Cc1cc(C)cc(N2C(=O)C3C4C=CC(C4)C3C2=O)c1 (centres undefined) | 100% (inactive) | 109% (inactive) | 93% (inactive) | 7.94% (inactive) | 85% | 93% | -3.15% (inactive) | 2.36% (inactive) |
| CCOC(=O)c1ccc(N(CC(=O)NC2CCCC2)C(=O)CNC(=O)c2ccco2)cc1 | 90% (inactive) | 95.4% (inactive) | 93.9% (inactive) | 1.51% (inactive) | 92.4% | 93.9% | 0.13% (inactive) | -2.46% (inactive) |
| CCCCOc1cc(C(=O)NCCN(CC)CC)c2ccccc2n1 | 99% (inactive) and 112% (inactive) | 53.4% (inactive) and 59.6% (inactive) | 89.5% (inactive) and 84.4% (inactive) | 8.11% (inactive) and 17.8% (inactive) | 81.4% and 66.6% | 89.5% and 84.4% | -2.86% (inactive) and -0.26% (inactive) | 0.33% (inactive) and 6.5% (inactive) |
| O=C(Nc1ccccn1)N1CCOCC1 | 123% (inactive) | 110% (inactive) | 95.5% (inactive) | 6.42% (inactive) | 89.1% | 95.5% | -7.3% (inactive) | -5.45% (inactive) |
| c1ccc(-c2ccc(-c3ccccn3)nn2)nc1 | 112% (inactive) | 55.3% (inactive) | 59.4% (inactive) | -10.1% (inactive) | 69.5% | 59.4% | -6.27% (inactive) | -0.63% (inactive) |
| COc1ccc(C(=O)CSc2nnc(-c3ccc(C)cc3)o2)cc1 | 97% (inactive) | 110% (inactive) | 86.4% (inactive) | -2.64% (inactive) | 89% | 86.4% | 4% (inactive) | 5.09% (inactive) |
| C=CCn1c(SCC(=O)C(C)(C)C)nnc1-c1ccccn1 | 88% (inactive) | 94.4% (inactive) | 92.2% (inactive) | -0.455% (inactive) | 92.6% | 92.2% | -7.57% (inactive) | -3.64% (inactive) |
| CC(=O)OCC(=O)[C@@]1(OC(C)=O)[C@@H](C)C[C@H]2[C@@H]3C[C@H](F)C4=CC(=O)C=C[C@]4(C)[C@@]3(F)[C@@H](O)C[C@@]21C | 119% (inactive) | 102% (inactive) | 94.5% (inactive) | 5.08% (inactive) | 89.5% | 94.5% | -1.69% (inactive) | 7.33% (inactive) |
| CCN(CC)CCCNC1CCS(=O)(=O)C1 (centres undefined) | 126% (inactive) | 83% (inactive) | 87.9% (inactive) | 4.3% (inactive) | 83.6% | 87.9% | -3.42% (inactive) | -4.52% (inactive) |

Source: PubChem BioAssay
